Compound activity deposited in PubChem BioAssay by Johns Hopkins Ion Channel Center.
TRPC4 inh: inhibitors of mouse TRPC4 channel, primary screen, Fluo4 calcium, HEK293 TRPC4beta/mu-opioid cells; AID 2247, 2010; Short transient receptor potential channel 4 (Mus musculus), Q9QUQ5; hit rate 0.39% among 300,000; DAMGO-evoked Fluo4 calcium flux; hits give low values; B-score at 10 µM;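 active = B-score over 3 SD under the library average, no early fluorescence shift, positive overall ratio signal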
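Assay system: HEK293 cells with stable TRPC4beta plus mu-opioid receptor expression; Probe or stimulus: DAMGO in two steps, submaximal then maximal; Dosing: single-point compound dosing; Measured by: Fluo4 calcium-dye fluorescence, kinetic read; Read-out basis: B score from integrated Fluo4 fluorescence ratio.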
TRPC6 activator: mouse TRPC6 channel activators, primary screen, cell-based, HEK293, membrane potential dye | hit rate 0.13% among 310,000 | Short transient receptor potential channel 6 (Mus musculus), Q61143 | HEK293-TRPC6 membrane potential dye fluorescence; hits give high values | B-score at 10 µM | AID 2550, 2010;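 active = B-score of the integrated fluorescence ratio above library mean plus 3 SD, and starting fluorescence ratio within library mean plus 5 SD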;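 also: higher score means more depolarization so channel activation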
Target sequence (Q61143 whole entry, looked up): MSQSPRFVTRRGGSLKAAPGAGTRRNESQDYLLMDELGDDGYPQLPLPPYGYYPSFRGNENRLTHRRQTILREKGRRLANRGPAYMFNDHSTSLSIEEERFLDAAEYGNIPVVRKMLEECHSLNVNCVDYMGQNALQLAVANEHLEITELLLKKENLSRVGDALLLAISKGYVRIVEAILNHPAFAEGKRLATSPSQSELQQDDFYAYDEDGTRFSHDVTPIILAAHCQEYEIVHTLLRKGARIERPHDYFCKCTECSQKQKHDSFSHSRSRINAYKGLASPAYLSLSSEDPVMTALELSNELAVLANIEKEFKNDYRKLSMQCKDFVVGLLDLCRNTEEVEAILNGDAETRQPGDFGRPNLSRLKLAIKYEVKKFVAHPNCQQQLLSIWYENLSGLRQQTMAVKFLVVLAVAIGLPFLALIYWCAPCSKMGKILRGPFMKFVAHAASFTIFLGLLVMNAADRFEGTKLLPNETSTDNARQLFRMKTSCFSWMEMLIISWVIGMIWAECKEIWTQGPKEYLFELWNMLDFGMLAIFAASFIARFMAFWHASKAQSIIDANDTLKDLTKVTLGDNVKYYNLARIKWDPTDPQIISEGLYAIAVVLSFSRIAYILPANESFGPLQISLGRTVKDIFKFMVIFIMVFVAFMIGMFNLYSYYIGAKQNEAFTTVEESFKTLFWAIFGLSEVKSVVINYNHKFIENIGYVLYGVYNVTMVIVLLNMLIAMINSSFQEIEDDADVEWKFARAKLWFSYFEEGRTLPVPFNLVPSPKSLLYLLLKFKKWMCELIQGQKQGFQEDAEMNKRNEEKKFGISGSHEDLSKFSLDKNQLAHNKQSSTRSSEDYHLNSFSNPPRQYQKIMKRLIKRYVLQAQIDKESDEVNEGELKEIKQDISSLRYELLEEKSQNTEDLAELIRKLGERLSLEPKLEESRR
TRPC4 act: activators of mouse TRPC4 channel, primary screen, Fluo4 calcium, HEK293 TRPC4beta/mu-opioid cells; Short transient receptor potential channel 4 (Mus musculus), Q9QUQ5; Fluo4 calcium fluorescence; hits give high values; B-score at 10 µM; hit rate 0.49% among 310,000;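 active = B-score above 5 SD of library B-scores, and initial fluorescence ratio not above library mean plus 5 SD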;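 also: positive B-score marks a calcium rise read as TRPC4 activation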
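Assay system – TRPC4beta and mu-opioid receptor HEK293 stable cells · Measured by – Fluo4 fluorescence, kinetic · Schedule – dye loading 45 min room temperature, 110 s kinetic read · Read-out – B-scored integrated calcium fluorescence ratio · Controls – buffer and maximal DAMGO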
TRPC4 PAM: positive allosteric modulators of TRPC4, primary screen, cell-based, mouse TRPC4beta, HEK293 mu-opioid, Fluo-4 calcium; Short transient receptor potential channel 4 (Mus musculus), Q9QUQ5; DAMGO EC20, Fluo-4 Ca2+ flux; hits give high values; B-score at 10 µM; hit rate 0.42% among 310,000; AID 2227, 2009;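 active = B-score of calcium response area above 5 SD of library B-scores, with initial fluorescence ratio within 5 SD of library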
TRPC6 inhibitor: mouse TRPC6 channel inhibitors, primary screen, cell-based, HEK293, membrane potential dye; Short transient receptor potential channel 6 (Mus musculus), Q61143; ACh-evoked depolarization; hits give low values; B-score at 10 µM; hit rate 1.1% among 310,000;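 active = B-score under library mean minus 3 SD, initial fluorescence not abnormally high, positive integrated signal ratio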;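 also: B-score derived from integrated fluorescence ratio over the kinetic read; more negative B-score means stronger inhibition of depolarization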
TRPC4 sel inh 2: mouse TRPC4 off-target activity of TRPC6 inhibitors, second screen; shares compounds with TRPC6 inhibitor; HEK293 TRPC4/MOR, membrane potential dye fluorescence; channel activated by saturating DAMGO dose; inhibition, % at 10 µM; hit rate 42% among 920;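 active = compounds whose fluorescence signal differed from control wells by over 3 SD, either direction, in both duplicate plates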
TRPC4 spec: mouse TRPC4 modulation by TRPC6 hits, confirmation, selectivity assay for TRPC6 inhibitor project, cell-based, HEK293 TRPC4/mu-opioid, membrane potential dye; shares compounds with TRPC6 inhibitor; AID 2777, 2010; hit rate 61% among 920; activity change, negative = inhibition, % at 10 µM; membrane potential fluorescence;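 active = rise or fall in signal beyond 3 SD of buffer-only wells in both replicate plates, either sign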;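 also: integrated kinetic ratio of fluorescence range over baseline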
HEK293 MPD ctr 2-1: nonspecific membrane potential effects, parental HEK293, confirmation, counter-screen for TRPC6 inhibitor project, cell-based, second counter screen; shares compounds with TRPC6 inhibitor; parental HEK293 membrane potential dye fluorescence; maximal acetylcholine challenge after compound addition; signal change vs control, % at 10 µM; hit rate 31% among 920; AID 2779, 2010;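 active = membrane potential signal moving either way by over 3 SD of the maximum-effect control, in both duplicate plates, meaning non-specific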
HEK293 MPD ctr-1: membrane potential modulation in parental HEK293, confirmation, counter-screen for TRPC6 inhibitor project, cell-based. shares compounds with TRPC6 inhibitor. parental HEK293 membrane potential dye fluorescence. membrane potential signal change, % at 10 µM. hit rate 60% among 920. AID 2780, 2010;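 active = membrane potential signal shifting up or down by more than 3 SD of buffer-only wells, on both duplicate plates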
HEK293 MPD ctr-2: parental HEK293 membrane potential modulation, confirmation, counter-screen for TRPC6 modulator project, cell-based. shares compounds with TRPC6 inhibitor. hit rate 51% among 2,400. membrane potential signal change, % at 10 µM. membrane potential dye fluorescence;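 active = membrane potential signal moves up or down beyond 5 SD from buffer-only wells, on both duplicate plates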
HEK293 MPD ctr 2-2: second counter-screen for TRPC6 modulators: effect in parental HEK293 cells. shares compounds with TRPC6 inhibitor. membrane potential dye fluorescence; after compound, maximal acetylcholine stimulation. inhibition, % at 10 µM. hit rate 14% among 2,400;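 active = membrane potential signal drops by more than 5 SD from the mean control signal, in both duplicate plates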
TRPC4/MOR mod: TRPC4 modulation by TRPC6 hit compounds, confirmation, selectivity assay for TRPC6 modulator project, cell-based, HEK293 TRPC4/mu-opioid, membrane potential dye, mouse | shares compounds with TRPC6 inhibitor | membrane potential fluorescence | percent change from control (negative = decrease, positive = increase), % at 10 µM | hit rate 69% among 2,400 | AID 488927, 2010;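 active = membrane potential signal moved up or down beyond 5 SD of buffer control wells, in both duplicate plates, actives on both sides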
TRPC4 ctr inh 2: mouse TRPC4 off-target activity of TRPC6 modulators, second screen; shares compounds with TRPC6 inhibitor; HEK293 TRPC4/mu-opioid, membrane potential dye fluorescence; stimulated with maximal-effect DAMGO; inhibition, % at 10 µM; hit rate 55% among 2,400; AID 488928;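 active = drop in membrane potential signal beyond 5 SD of the control wells in both duplicate plates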;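 also: TRPC4 counter screen for TRPC6 hits run under conditions tuned for TRPC6 not TRPC4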
TRPC6 block conf: mouse TRPC6 channel inhibitors, confirmation, HEK293 cells, membrane potential dye, duplicate; shares compounds with TRPC6 inhibitor; ACh-evoked depolarization; inhibition, % at 10 µM; hit rate 43% among 3,300;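 active = fluorescence ratio falls more than 5 SD below the full-stimulation control mean, in both duplicate runs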;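 also: integrated fluorescence ratio of peak minus minimum over baseline after agonist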
TRPC6 act conf: mouse TRPC6 channel activators, confirmation, HEK293 cells, membrane potential dye, duplicate | shares compounds with TRPC6 inhibitor | HEK293-TRPC6 membrane potential dye fluorescence, FDSS | activation, % at 10 µM | hit rate 11% among 2,800 | AID 488961, 2010;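 active = ratio signal rise beyond 5 SD above unstimulated control wells' mean, seen in both duplicate runs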
A number is an active result; . = inactive; / = no result shown; ! = not confirmed by another sample. Compounds with a hit are over-represented: about 2.3% of the library has one in this group of screens.

SMILES	TRPC4 inh	TRPC6 activator	TRPC4 act	TRPC4 PAM	TRPC6 inhibitor	TRPC6 block conf	TRPC6 act conf	others
CC(C)(C)c1ccc(C(=O)NC2CCN(Cc3ccccc3)CC2)cc1	.	.	.	.	.	/	/
Cc1nn2c(NCCN(C)C)c3c(nc2c1-c1ccccc1)CCCC3	.	.	.	.	-7.3	48%	.	HEK293 MPD ctr-2=-192%;HEK293 MPD ctr 2-2=.;TRPC4/MOR mod=-36%;TRPC4 ctr inh 2=52%
CCOc1ccc(NC(=O)CC2C(=O)N(CC)C(=S)N2CCNC(C)=O)cc1 (stereo not drawn)	.	.	.	.	-5.5	.	.	HEK293 MPD ctr-2=.;HEK293 MPD ctr 2-2=.;TRPC4/MOR mod=.;TRPC4 ctr inh 2=.
COc1cc(CNCc2ccccn2)ccc1OCC(=O)NC1CCCCC1	.	.	.	.	.	/	/
CCOC(=O)c1cnc2ccc(C(=O)OC)cc2c1NCCc1ccc(OC)c(OC)c1	.	.	.	.	.	/	/
COc1cc(/C=C(/C#N)C(=O)NC(C)c2ccccc2)cc(OC)c1O (stereo not drawn)	.	.	.	.	-5.3	51%	/	HEK293 MPD ctr-2=415%;HEK293 MPD ctr 2-2=.;TRPC4/MOR mod=48%;TRPC4 ctr inh 2=29%
Cc1nc2c(C)cccc2c2c1COC2	.	.	.	.	-9.1	61%	.	TRPC4 sel inh 2=.;TRPC4 spec=-30%;HEK293 MPD ctr 2-1=36%;HEK293 MPD ctr-1=-434%
COc1ccc(CNC(=O)CSc2ncn[nH]2)cc1OC	.	.	.	.	.	/	/
O=C(CCC(=O)N/N=C/c1cc(Cl)cc(Cl)c1O)NCc1ccccc1	.	.	.	.	.	/	/
Cc1ccc(C)c(COC(=O)CCN=C2NS(=O)(=O)c3ccccc32)c1	.	.	.	.	.	/	/
